From PubChem BioAssay
Calls of active or inactive are those of the source.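 Rule for the calls, unless noted: active = compounds giving at least 50% inhibition in the cell-based MKP-3 phosphatase rescue imaging test; inactive = the rest.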

Experiments:
[1] = inhibitors of TNFa-induced NFkB p65 translocation, primary screen, imaging, HUVEC, MLSMR starter and 10KST1 sets (AID 438;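 active = inhibition above 20% together with a positive visual image hit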;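 note: compound added about 3h40 before a 20 min TNFalpha stimulation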;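 for inhibition: signal is the nuclear over cytoplasmic p65 intensity ratio per well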); settings: HUVEC TNFa-induced p65 nuclear translocation; cell count: measured here: nuclei count (cytotoxicity indicator), at 2.08 µM; inhibition: at 2 µM, stronger effect = higher value, 0% TNFa-plus-vehicle, 100% no-TNFa wells
[2] = inhibitors of E-selectin induction by TNFa, primary screen, imaging, HUVEC, immunofluorescence, MLSMR starter and 10KST1 sets (AID 487;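 active = visually confirmed hit in the image check and inhibition above 20%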;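 for inhibition: signal is fraction of cell area covered by stained E-selectin grains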;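 for nuclei count: 100% = median nuclei count of all wells on the same plate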); settings: HUVEC TNFalpha-induced E-selectin immunofluorescence imaging, at 2 µM; inhibition: stronger effect = higher value; nuclei count: measured here: cell number, toxicity
[3] = DUSP6 inhibitors restoring Erk phosphorylation by chemical complementation, primary imaging in DUSP6-transfected HeLa (AID 609); settings: HeLa MKP-3 transfected, phospho-Erk imaging KS statistic, at 10 µM, cells stimulated with TPA for 15 min;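 for inhibition: phospho-Erk level distribution per well compared with pooled transfected vehicle control wells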
[4] = target: Dual specificity protein phosphatase 6 (Homo sapiens) (UniProt Q16828); assay: as above; settings: HeLa MKP-3 transfected, phospho-Erk imaging KS statistic; at 10 µM; stronger effect = higher value; cells stimulated with TPA for 15 min
Dual specificity protein phosphatase 6 (Homo sapiens), sequence (Q16828 whole entry, looked up): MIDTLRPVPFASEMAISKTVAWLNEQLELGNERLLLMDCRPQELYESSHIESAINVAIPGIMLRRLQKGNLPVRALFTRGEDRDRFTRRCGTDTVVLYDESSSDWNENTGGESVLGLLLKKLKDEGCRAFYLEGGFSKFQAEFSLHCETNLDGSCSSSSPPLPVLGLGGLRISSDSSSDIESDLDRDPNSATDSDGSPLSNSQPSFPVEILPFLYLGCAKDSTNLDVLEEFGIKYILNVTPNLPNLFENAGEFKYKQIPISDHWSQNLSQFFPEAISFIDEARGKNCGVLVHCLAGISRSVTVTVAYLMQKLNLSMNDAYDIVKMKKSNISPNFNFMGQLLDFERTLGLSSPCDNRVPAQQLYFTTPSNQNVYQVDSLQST

[5] = target: Voltage-gated potassium channel subunit beta-2 (Rattus norvegicus) (UniProt P62483); assay: KvBeta enzyme negative modulators, primary screen, biochemical, NADPH fluorescence (AID 622;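 active = fluorescence slope higher than the sample average by over 3 SD, cut at about -0.22 in these data, passing the limit was not always enough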;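 note: slope of raw intensity against log time taken from 70 to 1610 s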); settings: recombinant KvBeta, 4-cyanobenzaldehyde reduction, at 10 µM, stronger effect = higher value
Voltage-gated potassium channel subunit beta-2 (Rattus norvegicus), sequence (P62483 whole entry, looked up): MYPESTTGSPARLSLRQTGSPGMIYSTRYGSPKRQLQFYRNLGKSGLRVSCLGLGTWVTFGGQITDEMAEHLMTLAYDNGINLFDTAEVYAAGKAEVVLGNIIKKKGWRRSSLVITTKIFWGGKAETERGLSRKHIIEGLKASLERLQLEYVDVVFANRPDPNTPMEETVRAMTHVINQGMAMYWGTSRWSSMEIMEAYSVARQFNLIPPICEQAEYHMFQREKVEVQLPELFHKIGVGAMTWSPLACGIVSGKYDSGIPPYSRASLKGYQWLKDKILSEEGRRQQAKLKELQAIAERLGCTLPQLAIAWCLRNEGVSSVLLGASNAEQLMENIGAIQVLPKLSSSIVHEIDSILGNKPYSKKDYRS

[6] = target: Voltage-gated potassium channel subunit beta-2 (Rattus norvegicus) (UniProt P62483); assay: KvBeta positive modulators, primary screen, biochemical, NADPH fluorescence (AID 623;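 active = NADPH fluorescence slope more negative than the mean of all samples by about 3 SD, 99.7% confidence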;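 note: fluorescence intensity change per second fitted from 20 to 320 s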); settings: Recombinant KvBeta, NADPH fluorescence decrease slope, 10 min; at 10 µM; stronger effect = lower value
[7] = target: Alpha-2C adrenergic receptor (Homo sapiens) (UniProt P18825); assay: modulators of alpha2C/GIRK thallium flux, primary screen, cell-based, HEK293 alpha2C/GIRK1/2 (AID 624;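 active = fluorescence slope after compound addition differing from the mean of all screened samples at 99.7% confidence, in either direction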;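 note: slope of fluorescence ratio to pre-addition baseline per second over 15 to 24 s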); settings: thallium flux BTC fluorescence, at 10 µM, actives lie on both sides
Alpha-2C adrenergic receptor (Homo sapiens), sequence (P18825 whole entry, looked up): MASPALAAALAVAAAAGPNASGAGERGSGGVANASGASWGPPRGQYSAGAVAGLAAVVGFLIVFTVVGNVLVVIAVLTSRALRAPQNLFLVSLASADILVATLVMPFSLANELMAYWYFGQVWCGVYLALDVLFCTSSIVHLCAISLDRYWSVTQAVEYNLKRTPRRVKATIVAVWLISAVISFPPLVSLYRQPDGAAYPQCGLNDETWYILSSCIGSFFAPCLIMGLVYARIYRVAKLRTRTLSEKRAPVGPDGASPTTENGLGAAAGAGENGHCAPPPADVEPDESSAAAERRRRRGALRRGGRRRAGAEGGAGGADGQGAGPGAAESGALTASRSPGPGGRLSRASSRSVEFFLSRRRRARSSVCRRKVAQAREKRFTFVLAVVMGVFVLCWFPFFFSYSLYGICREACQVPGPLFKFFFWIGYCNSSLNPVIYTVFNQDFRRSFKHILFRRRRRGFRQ

[8] = inhibitors of larval lipid processing in zebrafish, primary screen, whole organism, PED6 fluorescence, gall bladder and intestine (AID 686;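 active = a full or partial loss of lipid-probe fluorescence in the fish gall bladder, intestine or both, judged by eye; inactive = no fluorescence loss, or compound toxic to the fish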;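 note: larvae 5 to 7 days old with five fish per well; signal comes from phospholipase A2 cleavage of quenched PED6 carried via bile; overnight exposure to compound and PED6 before scoring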); settings: Zebrafish larvae PED6 lipid processing, fluorescence scoring; screened at 20 µM (by protocol)
Summary of the method: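 Also added: quenched phospholipase substrate PED6, 100 nM final, ingested by larvae; System: zebrafish larvae, 5-7 d; Quantity: 5 larvae per well; Compound: 20 µM single dose; Schedule: overnight compound and PED6 incubation; Read-out: visual per-well fluorescence inhibition score; Measured by: By-eye fluorescence microscopy; Medium: E3.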

[9] = inhibitors of Chlamydomonas gravitaxis, primary screen, whole organism, Chlamydomonas reinhardtii, WT vs cilia-less mutant, absorbance, 96-well (AID 463189;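 active = inhibition at or above 50% relative to wild type and mutant plate controls; inactive = inhibition below 50%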;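 note: 0% = wild type cc124 cells in DMSO and 100% = ciliumless bld1 mutant cells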); settings: OD600 absorbance, 2 days, at 10 µM, stronger effect = higher value
[10] = measured here: cell density z-score
[11] = measured here: nuclear c-Myc green intensity z-score
[12] = measured here: nuclear pErk red intensity z-score, stronger effect = higher value

Row | Structure (SMILES) | cell count [1] | inhibition [1] | inhibition [2] | nuclei count [2] | z-score [3, 10] | z-score [3, 11] | z-score [3, 12] | inhibition [4] | fluorescence slope [5] | NADPH fluorescence slope [6] | slope [7] | outcome [8] | inhibition [9]
1 | O=C(O)c1nsc(Cl)c1Cl | 628 | -18.8% (inactive) | 39.2% (inactive) | 170% | -0.315 | -1.86 | 0.801 | -6.06% (inactive) | -0.386 (inactive) | -3.3e-06 (inactive) | 0.00603 (inactive) | inactive | 6.17% (inactive)
2 | COCCNc1nc2c(c(=O)n(Cc3ccc(OC)cc3)c(=O)n2C)n1C | 357 | -17.8% (inactive) | -26.3% (inactive) | 128% | 0.697 | 0.778 | -0.00517 | 4.37% (inactive) | -0.32 (inactive) | 7.3e-06 (inactive) | 0.00535 (inactive) | inactive | 15.2% (inactive)
3 | COc1cccc(-c2nnc3sc(-c4cccs4)nn23)c1 | 595 | -9.3% (inactive) | -23% (inactive) | 158% | -0.757 | 0.596 | -0.177 | -11.5% (inactive) | -0.406 (inactive) | -0.000146 (inactive) | 0.00547 (inactive) | inactive | 67.3% (active)
4 | CC(C)Oc1ccc(/C(O)=C2/C(=O)C(=O)N(CCN(C)C)C2c2ccco2)cc1 (stereo unspecified) | 481 | -1% (inactive) | -6.9% (inactive) | 112% | -0.569 | -0.19 | -0.239 | -1.12% (inactive) | -0.324 (inactive) | 1.4e-05 (inactive) | 0.00581 (inactive) | inactive | 6.02% (inactive)
5 | Cc1ccsc1C1NC(=O)c2c(sc3c2CCCC3)N1 (stereo unspecified) | 584 | -31.7% (inactive) | -31.6% (inactive) | 166% | -1.62 | -0.46 | 1.02 | -18.6% (inactive) | -0.411 (inactive) | -3.5e-05 (inactive) | 0.00518 (inactive) | inactive | 22.5% (inactive)
6 | CCOc1ccc(-c2nnc3sc(COc4ccccc4)nn23)cc1 | 502 | -11.7% (inactive) | -288% (inactive) | 155% | -0.358 | -0.85 | 1.78 | -15% (inactive) | -0.405 (inactive) | -0.000151 (inactive) | 0.00528 (inactive) | inactive | 53.8% (active)
7 | CNc1nc(C)c(C#N)cc1C(C)=O | 481 | -11.7% (inactive) | 8.2% (inactive) | 166% | 0.906 | -0.478 | -0.65 | 5.65% (inactive) | -0.513 (inactive) | -9.4e-05 (inactive) | 0.00563 (inactive) | inactive | 26.6% (inactive)
8 | COc1ccc(C2CC(=O)c3sc(N)nc3C2)cc1 (stereo unspecified) | 424 | -15.2% (inactive) | -328% (inactive) | 147% | 0.261 | -0.0796 | -0.89 | 26.6% (inactive) | -0.408 (inactive) | -1.9e-05 (inactive) | 0.00734 (inactive) | inactive | 0.76% (inactive)
9 | CCc1nnc(NC(=O)c2c(O)c3c([nH]c2=O)CCCC3)s1 | 332 | -15.4% (inactive) | -91.6% (inactive) | 154% | 0.462 | -0.342 | -0.281 | -7.01% (inactive) | -0.391 (inactive) | -0.000158 (inactive) | 0.00514 (inactive) | inactive | 8.98% (inactive)
10 | CCOC(=O)c1[nH]c2ccc(OC)cc2c1NC(=O)CCN1CCN(Cc2ccccc2)CC1 | 541 | -11.2% (inactive) | -92.4% (inactive) | 165% | 1.87 | 1.32 | -0.24 | 1.12% (inactive) | -0.173 (inactive) | -2.9e-05 (inactive) | 0.00459 (inactive) | inactive | 16.3% (inactive)
11 | CC1CN(c2oc(-c3cccs3)nc2C#N)CC(C)O1 (stereo unspecified) | 437 | -13.6% (inactive) | -188% (inactive) | 178% | -0.465 | 0.306 | 0.34 | 0.671% (inactive) | -0.0506 (inactive) | 4e-07 (inactive) | 0.00683 (inactive) | inactive | 5.74% (inactive)
12 | Cc1cc(C)n(CC(=O)N2c3ccccc3Sc3ccccc32)n1 | 563 | -0.4% (inactive) | -139% (inactive) | 139% | 0.655 | 0.867 | -0.852 | 15.9% (inactive) | -0.508 (inactive) | -4.4e-05 (inactive) | 0.00518 (inactive) | inactive | 14.7% (inactive)
13 | Oc1c(C=Nc2cccnc2)sc2ccccc12 | 623 | -14.4% (inactive) | -17% (inactive) | 170% | 0.476 | 0.705 | 1.13 | -20.4% (inactive) | -0.405 (inactive) | -6e-05 (inactive) | 0.0055 (inactive) | inactive | -14.9% (inactive)
14 | C[C@@H]1C[C@H](Nc2ccccc2)c2ccccc2N1C(=O)c1cccnc1 | 539 | -1.7% (inactive) | 3.9% (inactive) | 159% | 2.9 | -1.02 | 0.461 | 25.7% (inactive) | -0.265 (inactive) | 6.9e-06 (inactive) | 0.00503 (inactive) | inactive | 0.503% (inactive)
15 | COCCNc1oc(-c2ccc(Cl)cc2)nc1C#N | 465 | -6.3% (inactive) | -25.2% (inactive) | 161% | 1.04 | -0.285 | -0.188 | 2.46% (inactive) | -0.17 (inactive) | 9.3e-06 (inactive) | 0.00534 (inactive) | inactive | 10.6% (inactive)
16 | CCc1cccc(CC)c1N(COC)C(=O)Cn1nnc2ccccc21 | 369 | -11% (inactive) | -230% (inactive) | 180% | 0.728 | 0.454 | -0.0174 | 20.8% (inactive) | -0.394 (inactive) | -2.8e-05 (inactive) | 0.00431 (inactive) | inactive | 23.5% (inactive)
17 | CC(=O)OCc1c(COC(C)=O)[n+](=O)c2ccccc2n1[O-] | 523 | -7% (inactive) | -114% (inactive) | 156% | 0.0201 | -0.163 | -0.453 | 2.46% (inactive) | -0.322 (inactive) | 1.5e-05 (inactive) | 0.00492 (inactive) | inactive | 17% (inactive)
18 | CCCOc1ccc(Cc2nn[nH]n2)cc1 | 665 | -9.9% (inactive) | -18.7% (inactive) | 154% | -1.6 | 0.733 | 2.09 | -3.95% (inactive) | -0.396 (inactive) | -5.5e-05 (inactive) | 0.00599 (inactive) | inactive | -6.39% (inactive)
19 | COc1cccc(C2/C(=C(\O)c3ccc4c(c3)OCCO4)C(=O)C(=O)N2CCN(C)C)c1 (stereo unspecified) | 509 | -0.6% (inactive) | -108% (inactive) | 138% | 1 | -0.131 | -0.387 | 17.5% (inactive) | -0.546 (inactive) | -3.2e-05 (inactive) | 0.00546 (inactive) | inactive | -11.2% (inactive)
20 | C/C(=N\O)C1(C)N(O)C(C)(C)C(c2ccco2)=[N+]1[O-] (stereo unspecified) | 428 | -2.8% (inactive) | -112% (inactive) | 131% | 0.73 | -1.17 | -0.0605 | 13.2% (inactive) | -0.486 (inactive) | -3.2e-05 (inactive) | 0.00518 (inactive) | inactive | 14.5% (inactive)
21 | O=C(Nc1ccc2c(c1)OCO2)c1cc2n(n1)C(C(F)(F)F)CC(c1ccccc1)N2 (stereo unspecified) | 415 | -5.8% (inactive) | 33.8% (inactive) | 65.6% | -0.336 | 0.972 | -0.0303 | 7.48% (inactive) | -0.544 (inactive) | -7.9e-05 (inactive) | 0.00462 (inactive) | inactive | -16.3% (inactive)
22 | O=S1CCCSC1c1cccnc1 (stereo unspecified) | 524 | -10.3% (inactive) | -190% (inactive) | 144% | 1.86 | -0.668 | -1.2 | 13.9% (inactive) | -0.507 (inactive) | -1.9e-05 (inactive) | 0.00681 (inactive) | inactive | 2.49% (inactive)
23 | Cc1ccc2[nH]c3c(N4CCN(Cc5ccc6c(c5)OCO6)CC4)ncnc3c2c1 | 390 | -21.4% (inactive) | -47.6% (inactive) | 168% | -0.222 | 0.595 | -3.73 | -3.5% (inactive) | -0.396 (inactive) | -0.000159 (inactive) | 0.00427 (inactive) | inactive; toxic | 140% (active)
24 | CCOC(=O)C1=C(CSc2nc3c(cc2C#N)CCC3)OC(N)=C(C#N)C1c1ccccc1 (stereo unspecified) | 514 | -16.1% (inactive) | -90.1% (inactive) | 118% | -0.196 | 0.0665 | -0.283 | -0.674% (inactive) | -0.426 (inactive) | 5.2e-06 (inactive) | 0.00558 (inactive) | inactive | 5.98% (inactive)
25 | CC(C)OC(=O)c1nn2c(C(F)(F)F)cc(-c3ccc(Br)o3)nc2c1Br | 519 | -4.9% (inactive) | 5.6% (inactive) | 127% | -1.28 | -0.277 | 1.66 | -9.7% (inactive) | -0.29 (inactive) | -4.3e-06 (inactive) | 0.00144 (inactive) | inactive | 18.5% (inactive)
26 | CC1(c2ccco2)NC(=O)NC1=O (stereo unspecified) | 665 | -2.9% (inactive) | -112% (inactive) | 160% | -0.981 | -0.00713 | 0.00425 | -3.98% (inactive) | -0.492 (inactive) | -0.00016 (inactive) | 0.00442 (inactive) | inactive | -5.4% (inactive)
27 | O=C(CCN1CCCCC1)Nc1cccc(Cl)c1 | 336 | -14.7% (inactive) | -49.9% (inactive) | 138% | -1.72 | 0.965 | 0.516 | -3.5% (inactive) | -0.42 (inactive) | -0.000129 (inactive) | 0.0069 (inactive) | inactive | -5.09% (inactive)
